According to ChEMBL document CHEMBL1145813, “Synthesis and evaluation of 11C-labeled 6-substituted 2-arylbenzothiazoles as amyloid imaging agents” (J Med Chem, 2003):

Key:
[1] = Percent injected dose per gram of compound to Swiss-Webster mice brain was measured after 30 min of intravenous injection; type: functional, Mus musculus
How it was run: (§1)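 Female Swiss-Webster mice (23–35 g) received 0.37–3.7 MBq of high specific activity (>7.4 GBq/μmol) 11C-labeled derivative by lateral tail vein, in ≤0.10 mL of 93% isotonic saline/7% ethanol. Mice were killed at 2 or 30 min, and whole brain minus cerebellum was gamma-counted and decay-corrected against injectate standards. %ID/g was multiplied by body weight (kg). The 2 min/30 min ratio was taken from these values.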

[2] = Apparent lipophilicity was determined
[3] = Percent injected dose per gram of compound to Swiss-Webster mice brain was measured after 2 min of intravenous injection; type: functional, Mus musculus; how it was run: as §1
[4] = molecular target: Amyloid-beta precursor protein (Homo sapiens, UniProt P05067); experiment: Binding affinity for Amyloid beta 1-40 aggregates in competition with [N-methyl-3H] BTA-1.
[5] = Ratio of percent injected dose per gram of compound to Swiss-Webster mice brain after 2 min and 30 min of intravenous injection; type: functional; how it was run: as §1

Chain of Amyloid-beta precursor protein (P05067 whole entry): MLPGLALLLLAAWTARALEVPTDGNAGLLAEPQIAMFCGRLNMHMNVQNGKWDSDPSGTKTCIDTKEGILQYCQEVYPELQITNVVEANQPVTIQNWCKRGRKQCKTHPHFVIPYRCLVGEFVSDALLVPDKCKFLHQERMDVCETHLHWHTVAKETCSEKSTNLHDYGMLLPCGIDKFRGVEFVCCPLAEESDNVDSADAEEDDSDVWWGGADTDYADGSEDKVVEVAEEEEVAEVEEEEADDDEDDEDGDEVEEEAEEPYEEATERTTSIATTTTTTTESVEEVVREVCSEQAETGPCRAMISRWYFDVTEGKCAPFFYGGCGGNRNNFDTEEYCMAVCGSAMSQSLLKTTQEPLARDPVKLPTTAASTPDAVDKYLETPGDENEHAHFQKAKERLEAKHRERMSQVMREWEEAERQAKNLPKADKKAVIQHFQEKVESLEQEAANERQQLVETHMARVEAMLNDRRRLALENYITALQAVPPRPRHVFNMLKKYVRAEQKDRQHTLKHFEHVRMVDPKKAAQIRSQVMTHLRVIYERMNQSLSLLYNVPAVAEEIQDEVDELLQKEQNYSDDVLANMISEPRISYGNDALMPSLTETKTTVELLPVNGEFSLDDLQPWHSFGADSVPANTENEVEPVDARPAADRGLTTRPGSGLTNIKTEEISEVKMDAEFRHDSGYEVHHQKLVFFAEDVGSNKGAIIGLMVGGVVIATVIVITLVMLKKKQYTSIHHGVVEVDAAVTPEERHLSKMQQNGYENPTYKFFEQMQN

SMILES | chromatographic logD [2] | Ki [4] | ID [1] | ID [3] | Ratio [5]
CNc1ccc(-c2nc3ccc(C)cc3s2)cc1 | 3.1 | – | 0.083% | 0.22% | –
Nc1ccc(-c2nc3ccc(Br)cc3s2)cc1 | 2.9 | 7.2 nM | – | – | –
Nc1ccc(-c2nc3ccccc3s2)cc1 | 2 | 37 nM | – | – | –
COc1ccc2nc(-c3ccc(N(C)C)cc3)sc2c1 | 3.3 | 1.9 nM | 0.14% | 0.16% | 1.1
Cc1ccc2nc(-c3ccc(N(C)C)cc3)sc2c1 | 3.8 | 64 nM | 0.15% | 0.078% | 0.52
CN(C)c1ccc(-c2nc3ccccc3s2)cc1 | 3.4 | 4 nM | 0.078% | 0.19% | 2.5
CN(C)c1ccc(-c2nc3ccc(Br)cc3s2)cc1 | 4.4 | 2.9 nM | 0.11% | 0.054% | 0.49
CN(C)c1ccc(-c2nc3ccc(C#N)cc3s2)cc1 | 3.2 | 11 nM | 0.097% | 0.24% | 2.5
CNc1ccc(-c2nc3ccc(OC)cc3s2)cc1 | 2.6 | 4.9 nM | 0.1% | 0.33% | 3.2
CNc1ccc(-c2nc3ccc(O)cc3s2)cc1 [PITTSBURGH COMPOUND B UNLABELLED] | – | – | 0.018% | 0.21% | –

More lines, main results first:

chromatographic logD [2] | Ki [4] | SMILES | ID [1] | ID [3] | Ratio [5]
2.4 | 9.5 nM | Cc1ccc2nc(-c3ccc(N)cc3)sc2c1 | – | – | –
1.9 | 7 nM | COc1ccc2nc(-c3ccc(N)cc3)sc2c1 | 0.084% | 0.32% | 3.8
– | 46 nM | Nc1ccc(-c2nc3ccc(O)cc3s2)cc1 | – | – | –
2.7 | – | CNc1ccc(-c2nc3ccccc3s2)cc1 | 0.057% | 0.43% | –
1.8 | 64 nM | N#Cc1ccc2nc(-c3ccc(N)cc3)sc2c1 | – | – | –
2 | 4.4 nM | CN(C)c1ccc(-c2nc3ccc(O)cc3s2)cc1 | 0.1% | 0.32% | 3
3.6 | 1.7 nM | CNc1ccc(-c2nc3ccc(Br)cc3s2)cc1 | 0.12% | 0.12% | 1
2.5 | 8.6 nM | CNc1ccc(-c2nc3ccc(C#N)cc3s2)cc1 | 0.063% | 0.32% | 5
